The source made the active and inactive calls. No cut-off for these calls is given here.
Columns and labels:
[1] = test system: Human immunodeficiency virus 1; assay: Antiviral activity against HIV1 IRLL98 mutant strain infected MT4 cells by MTT method; format: functional, organism-based; conditions: Human immunodeficiency virus 1, IRLL98, MT4
Procedure, shortened: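 MT-4 cells infected with the HIV-1 mutant strain, or mock-infected for cytotoxicity, in the presence of a range of drug concentrations. Viable cells were counted by MTT colorimetric assay on day 5 post-infection. EC50 is the concentration that blocks 50% of HIV-induced cell death. Values are the mean of at least two experiments. IRLL98 carries RT mutations K101Q, Y181C and G190A, plus NRTI mutations.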

[2] = test system: Human immunodeficiency virus type 1 reverse transcriptase (Human immunodeficiency virus 1), Q72547 [K103N]; assay: Inhibition of K103N mutant HIV1 reverse transcriptase by [3H]dTTP poly(rA)/oligo(dT) incorporation at 400 uM
Procedure, shortened: (§1)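 RNA-dependent DNA polymerase assay of recombinant RT at 5–10 nM. Template: poly(rA)/oligo(dT) (0.3 μM 3'-OH ends) with 10 μM [3H]-dTTP. Run 10 min at 37 °C with increasing inhibitor. TCA-precipitated product was counted on GF/C filters. Highest concentration tested was 400 μM.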

[3] = test system: Human immunodeficiency virus type 1 reverse transcriptase (Human immunodeficiency virus 1), Q72547 [Y181I]; assay: Inhibition of Y181I mutant HIV1 reverse transcriptase by [3H]dTTP poly(rA)/oligo(dT) incorporation at 400 uM; procedure, shortened: as §1
[4] = test system: Human immunodeficiency virus 1; assay: Antiviral activity against HIV1 K103N mutant strain infected MT4 cells by MTT method at 62 uM; format: functional; conditions: Human immunodeficiency virus 1, K103N
Procedure, shortened: (§2)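 MT-4 cells infected with the mutant HIV-1 strain and treated with compound. Viable cells were measured by MTT colorimetric assay on day 5 post-infection. The value is the percent inhibition of HIV-induced cell death at the stated micromolar concentration. Values are the mean of at least two experiments.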

[5] = test system: Human immunodeficiency virus 1; assay: Antiviral activity against wild type HIV1 NL4-3 infected MT4 cells by MTT method; format: functional, organism-based; conditions: Human immunodeficiency virus 1, NL4-3, MT4
Procedure, shortened: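 MT-4 lymphoid cells infected with HIV-1 NL4-3 in the presence of graded drug concentrations. Viable cells counted by MTT colorimetric assay at day 5 post-infection. EC50 is the concentration protecting 50% of cells from HIV-induced death. Mean of at least two experiments.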

[6] = target: Human immunodeficiency virus type 1 reverse transcriptase (Human immunodeficiency virus 1) (UniProt Q72547)
MT4 [7] = assay: Cytotoxicity against MT4 cells by MTT method; format: functional; conditions: Homo sapiens
Procedure, shortened: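 Mock-infected MT-4 cells exposed to graded drug concentrations. Viability assessed by MTT colorimetric method at day 5. CC50 is the concentration causing 50% death of noninfected cells. Mean of at least two experiments.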

[8] = test system: Human immunodeficiency virus 1; assay: Antiviral activity against HIV1 Y188L mutant strain infected MT4 cells by MTT method; format: functional, organism-based; conditions: Human immunodeficiency virus 1, Y188L, MT4
[9] = test system: Human immunodeficiency virus 1; assay: Antiviral activity against HIV1 IRLL98 mutant strain infected MT4 cells by MTT method at 11 uM; format: functional; conditions: Human immunodeficiency virus 1, IRLL98, MT4; procedure, shortened: as §2
[10] = test system: Human immunodeficiency virus 1; assay: Antiviral activity against HIV1 K103N mutant strain infected MT4 cells by MTT method; format: functional, organism-based; conditions: Human immunodeficiency virus 1, K103N
MT4 [11] = assay: Cytotoxicity against MT4 cells by MTT method at 11 uM; format: functional, Homo sapiens
[12] = target: Human immunodeficiency virus type 1 reverse transcriptase (Human immunodeficiency virus 1) (UniProt Q72547); assay: Inhibition of wild type HIV1 reverse transcriptase by [3H]dTTP poly(rA)/oligo(dT) incorporation at 400 uM; procedure, shortened: as §1
[13] = test system: Human immunodeficiency virus 1; assay: Antiviral activity against wild type HIV1 NL4-3 infected MT4 cells by MTT method at 2.3 uM; format: functional; conditions: Human immunodeficiency virus 1, NL4-3, MT4
Procedure, shortened: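 MT-4 cells infected with HIV-1 NL4-3 and exposed to drug. Viable cells measured by MTT assay at day 5 post-infection. Result given as percent inhibition of HIV-induced cell death at the stated micromolar concentration. Mean of at least two experiments.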

[14] = test system: Human immunodeficiency virus type 1 reverse transcriptase (Human immunodeficiency virus 1), Q72547 [K103N]
[15] = test system: Human immunodeficiency virus type 1 reverse transcriptase (Human immunodeficiency virus 1), Q72547 [Y181I]

| Compound | EC50 [1] [µM] | ID50 [2] | ID50 [3] | inhibition at 62 µM [4] [%] | EC50 [5] [µM] | ID50 [6] [µM] | CC50 (MT4 [7]) [µM] | EC50 [8] [µM] | inhibition at 11 µM [9] [%] | EC50 [10] [µM] | Activity (MT4 [11]) [%] | ID50 [12] | inhibition at 2.3 µM [13] [%] | ID50 [14] [µM] | ID50 [15] [µM] |
| --- | --- | --- | --- | --- | --- | --- | --- | --- | --- | --- | --- | --- | --- | --- | --- |
| Cc1c(O)nc(SCc2ccc(C(C)C)cc2)nc1Cc1c(F)cccc1F | 16 | inactive | inactive | 33 | 0.58 | 3 | > 62 | > 62 | – | – | – | – | – | – | – |
| CCCCOc1ccc(CSc2nc(O)c(C)c(Cc3c(Cl)cccc3Cl)n2)cc1 | – | inactive | inactive | – | > 3.1 | 2.8 | 3.1 | > 3.1 | 34 | > 3.1 | – | – | – | – | – |
| Cc1c(O)nc(SCc2ccc(C(C)C)cc2)nc1Cc1c(Cl)cccc1Cl | > 57 | inactive | inactive | – | – | – | – | > 58 | – | > 58 | 45 | inactive | 35 | – | – |
| COc1ccc(CS(=O)(=O)c2nc(O)c(C)c(Cc3c(Cl)cccc3Cl)n2)cc1 | > 2.8 | – | – | – | > 2.8 | 0.006 | 2.8 | > 2.8 | – | > 2.8 | – | – | – | 10 | 27 |

From ChEMBL document CHEMBL1141224, “Parallel solution-phase and microwave-assisted synthesis of new S-DABO derivatives endowed with subnanomolar anti-HIV-1 activity” (J Med Chem, 2005)
